One test concerns P388. Kind of test: Cytotoxicity against mouse P388 cells. Format: functional, cell-based.
Test [1] relates to KB. Kind of test: Growth inhibition of human KB cells […] after 72 hrs by MTS assay. Format: functional. The procedure, abridged: (§1)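 KB human buccal carcinoma cells incubated with chalcone for 72 h. Growth read by MTS assay and expressed as percent inhibition of cell growth.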
Background: Tetrazolium dyes change colour on reduction, which living cells bring about.

For another test, the system named is Leishmania amazonensis. Kind of test: Antileishmanial activity against Leishmania amazonensis LV9 ([…]/M1841) amastigotes infected in mouse macrophage after 30 hrs by MTT assay. It counts as functional, organism-based. In short, it runs like this: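 Intracellular amastigotes of L. amazonensis LV9 (MPROB/BR/1972/M1841), isolated from lesions and purified, grown inside murine macrophages. Compounds incubated with infected macrophages for 30 h. IC50 reported.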

The test system of a further test is Leishmania donovani. Description: Antileishmanial activity against Leishmania donovani MHOM/ET/1967/HU3 (LV9) promastigotes after 72 hrs by MTT assay. It counts as functional, organism-based. In short, it runs like this: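 Promastigotes of L. donovani LV9 clone (MHOM/ET/67/HU3) exposed to drug for 72 h. Viability read by MTT assay and IC50 derived.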
Test [2] can be described thus: Inhibition of tubulin assembly at 200 uM. In short, it runs like this: (§2)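 Tubulin assembly followed by the Zavala and Guenard method, with compounds tested at 0.1 mg/ml (about 2 × 10^-4 M). IC50 is expressed as a ratio to the deoxypodophyllotoxin IC50.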
The nature of test [3]: Inhibition of tubulin assembly. The procedure, abridged:
as §2

A short description of test [4]: Inhibition of tubulin assembly assessed as ratio of IC50 for drug to IC50 for deoxypodophyllotoxin.
For test [5], the system named is HL-60. Kind of test: Induction of apoptosis in human HL60 cells assessed as fold activation of caspase 3/7 at 10 uM. It counts as functional. In short, it runs like this:
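HL60 human leukemia cells treated with compound. Caspase 3/7 activity measured with DEVD-AMC substrate and given as fold activation at the optimal compound concentration.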

Test [6] deals with KB. Description: Antiproliferative activity against human KB cells after 72 hrs by MTS assay. It counts as functional, cell-based.
For test [7], the system named is HL-60. Kind of test: Induction of apoptosis in human HL60 cells assessed as fold activation of caspase 3/7 at 100 nM. Format: functional. In short, it runs like this: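 HL60 human leukemia cells; caspase 3/7 activation measured using DEVD-AMC substrate; reported as fold activation at the optimal compound concentration.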
Test [8] concerns KB. Description: Cytotoxicity against human KB cells. Format: functional, cell-based. In short, it runs like this: as §1
A short description of test [9]: Selectivity index, ratio of IC50 for mouse macrophage to IC50 for Leishmania amazonensis LV9 ([…]/M1841) amastigotes. In short, it runs like this:
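Selectivity index is the IC50 for cytotoxicity against murine macrophages divided by the IC50 against L. amazonensis LV9 intracellular amastigotes. Amastigotes were assayed after 30 h incubation of infected macrophages with drug.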

Calls of active or inactive are those of the source. No cut-off for these calls is given here.

As usually defined, the IC50 is the midpoint of a concentration-inhibition curve. Low values mean greater potency, high ones weaker potency. As for `COc1c(O)c(OC)c(OC)c(C(=O)/C=C/c2ccccc2)c1O` [ISODIDYMOCARPIN], it took 11.1 µM to reach half-maximal inhibition with P388 (IC50).

Take `COc1ccc(/C=C/C(=O)c2cc(OC)c(OC)c(OC)c2)cc1[N+](=O)[O-]`: in the test on KB [1], the “inhibition (INH)” value came out at 44%. Further, in the test on Leishmania amazonensis, the result was inactive. In the test on Leishmania donovani, this molecule returned an IC50 of 2.8 µM.

As a reminder, the inhibition is the change of the read-out against control, counted positive when it falls. A lower inhibition goes with a weak effect. Turning to `COc1ccc(/C=C/C(=O)c2c(OC)c(OC)c(OC)c(OC)c2OC)cc1[N+](=O)[O-]`, in the test on KB [1], the “inhibition (INH)” value is on record as 19%. For the same molecule, the inhibition in test [2] is below 30%.

For the molecule `COc1ccc(/C=C/C(=O)c2c(O)c(OC)c(OC)c(OC)c2OC)cc1O`, the IC50 in test [3] is 13 µM; with Leishmania donovani, 25 µM. In addition, the Ratio IC50 in test [4] was found to be 3.8. Moreover, the “inhibition (INH)” value in the test with KB [1] is recorded as 49%. Further, the result in the test with Leishmania amazonensis was inactive. Moreover, the “fold change (FC)” value in the test with HL-60 [5] is listed as 3.2.

Consider `COc1ccc(/C=C/C(=O)c2c(OC)c(OC)c(OC)c(OC)c2OC)cc1O`, for which, in the test with KB [1], the “inhibition (INH)” value was 22%. In test [2], this molecule registered an inhibition below 30%. This molecule also had an IC50 in the test with Leishmania donovani of 20 µM.

As to `COc1ccc(/C=C/C(=O)c2cc(OC)c(OC)c(OC)c2)cc1O`, the IC50 in [3] was found to be 4.3 µM; with KB [6], 0.017 µM. Besides, the Ratio IC50 in test [4] is 1.3. For the same molecule, in the test with KB [1], the “inhibition (INH)” value was 100%. For the same molecule, the “fold change (FC)” value with HL-60 [7] stood at 3.6.

On to `COc1c(O)c(OC)c(C(=O)/C=C/c2ccccc2)c(O)c1OC` [PEDICIN], for which the IC50 in [3] was determined as 300 µM; in the test with KB [8], 21.2 µM.

In the case of `COc1cc(C(=O)/C=C/c2cccc([N+](=O)[O-])c2)cc(OC)c1OC`, the “inhibition (INH)” value in the test with KB [1] is 29%. In addition, in test [9], the “Ratio IC50” value came to 2.8. The values for the IC50 in the test with Leishmania amazonensis and in the test on Leishmania donovani were 26 µM and 0.4 µM, respectively.

`COc1ccc(/C=C/C(=O)c2c(O)c(OC)c(OC)c(OC)c2OC)cc1[N+](=O)[O-]`: the “inhibition (INH)” value with KB [1] is on record as 43%. In [2], this molecule came in with an inhibition below 30%. For the same molecule, the outcome in the test on Leishmania amazonensis was inactive. This molecule returned an IC50 with Leishmania donovani of 5.3 µM. For the same molecule, in the test on HL-60 [5], the “fold change (FC)” value amounted to 1.2.

`COc1c(O)c(C(=O)/C=C/c2cccc([N+](=O)[O-])c2)c(OC)c(OC)c1OC`: the “inhibition (INH)” value in the test on KB [1] was 31%. Moreover, the “Ratio IC50” value in test [9] is 2.5. For the same molecule, the IC50 is 26 µM with Leishmania amazonensis and 4.4 µM in the test with Leishmania donovani.

With `COc1ccc(/C=C/C(=O)c2c(O)c(OC)c(OC)c(OC)c2OC)cc1N`, the IC50 in [3] turned out to be 14 µM; with Leishmania donovani, 44 µM. The Ratio IC50 in [4] was determined as 4.1. For the same molecule, in the test with KB [1], the “inhibition (INH)” value worked out at 40%. Also, in the test with Leishmania amazonensis, the outcome was inactive. The “fold change (FC)” value in the test on HL-60 [5] was found to be 2.9.

With `COc1ccc(/C=C/C(=O)c2cc(OC)c(OC)c(OC)c2)cc1N`, the results for the half-inhibitory concentration (IC50) (in test [3]; in the test on KB [6]) were 3.7 µM and 0.031 µM, respectively. For the same molecule, the Ratio IC50 in test [4] came out at 1. In addition, in the test with KB [1], the “inhibition (INH)” value amounted to 100%. In the test on HL-60 [7], the “fold change (FC)” value was found to be 3.6.

As for `COc1ccc(/C=C/C(=O)c2c(OC)c(OC)c(OC)c(OC)c2OC)cc1N`, the “inhibition (INH)” value in the test with KB [1] came out at 29%. In [2], this molecule had an inhibition below 30%.

(Values after ChEMBL document CHEMBL1139261, “Synthesis and biological evaluation of a series of tangeretin-derived chalcones” (Bioorg Med Chem Lett, 2009).)
